In the M2OR odorant receptor database:

Legend:
Conditions in all cases: stereoisomer not certain
UniProt A2ATE5 = molecular target: T1, UniProt A2ATE5
T1 sequence (whole entry): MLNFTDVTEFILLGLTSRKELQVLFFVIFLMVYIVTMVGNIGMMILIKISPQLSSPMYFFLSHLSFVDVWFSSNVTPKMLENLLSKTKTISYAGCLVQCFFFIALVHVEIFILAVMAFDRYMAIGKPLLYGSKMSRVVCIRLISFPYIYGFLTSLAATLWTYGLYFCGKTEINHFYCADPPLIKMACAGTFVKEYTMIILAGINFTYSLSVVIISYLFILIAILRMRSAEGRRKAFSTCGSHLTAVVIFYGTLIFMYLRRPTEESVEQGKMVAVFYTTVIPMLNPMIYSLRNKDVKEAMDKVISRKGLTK
Outline: (§1)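 Each entry records the cell line, G-protein, co-transfected protein and tags used. Methods varied with the source, often transient luciferase assays in mammalian cell lines. A receptor–molecule pair is called responsive (active) if the original authors judged its signal statistically different from baseline and non-responsive (inactive) otherwise.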

UniProt A2AVB0 = molecular target: T2, UniProt A2AVB0
T2 sequence (whole entry): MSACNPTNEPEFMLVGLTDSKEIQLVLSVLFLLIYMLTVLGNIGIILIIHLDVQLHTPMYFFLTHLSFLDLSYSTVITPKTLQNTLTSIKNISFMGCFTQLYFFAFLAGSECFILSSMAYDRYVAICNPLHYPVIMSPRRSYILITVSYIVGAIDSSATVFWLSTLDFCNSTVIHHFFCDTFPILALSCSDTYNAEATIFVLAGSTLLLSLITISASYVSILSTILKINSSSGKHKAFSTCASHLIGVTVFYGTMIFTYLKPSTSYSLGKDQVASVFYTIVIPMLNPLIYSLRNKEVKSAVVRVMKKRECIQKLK
Outline: as §1

UniProt A2AVB5 = molecular target: T3, UniProt A2AVB5
T3 sequence (whole entry): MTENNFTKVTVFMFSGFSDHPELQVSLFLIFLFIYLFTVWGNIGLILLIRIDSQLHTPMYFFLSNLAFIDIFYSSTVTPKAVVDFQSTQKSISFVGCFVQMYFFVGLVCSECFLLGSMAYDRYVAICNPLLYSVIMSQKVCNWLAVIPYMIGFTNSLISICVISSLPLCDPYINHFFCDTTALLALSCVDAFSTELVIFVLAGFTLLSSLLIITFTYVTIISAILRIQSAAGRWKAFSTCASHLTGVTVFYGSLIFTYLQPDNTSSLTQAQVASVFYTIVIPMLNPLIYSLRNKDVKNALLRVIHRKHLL
Outline: as §1

UniProt B2RVX8 = molecular target: T4, UniProt B2RVX8
T4 sequence (whole entry): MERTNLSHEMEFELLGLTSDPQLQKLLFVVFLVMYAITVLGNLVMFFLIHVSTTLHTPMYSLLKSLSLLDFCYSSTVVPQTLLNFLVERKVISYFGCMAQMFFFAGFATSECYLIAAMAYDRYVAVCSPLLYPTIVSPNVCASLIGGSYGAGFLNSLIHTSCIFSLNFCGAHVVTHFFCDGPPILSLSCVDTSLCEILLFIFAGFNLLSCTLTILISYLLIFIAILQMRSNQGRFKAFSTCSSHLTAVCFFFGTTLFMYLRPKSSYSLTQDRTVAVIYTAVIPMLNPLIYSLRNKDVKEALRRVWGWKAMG
Outline: as §1

UniProt E9PVX1 = molecular target: T5, UniProt E9PVX1
T5 sequence (whole entry): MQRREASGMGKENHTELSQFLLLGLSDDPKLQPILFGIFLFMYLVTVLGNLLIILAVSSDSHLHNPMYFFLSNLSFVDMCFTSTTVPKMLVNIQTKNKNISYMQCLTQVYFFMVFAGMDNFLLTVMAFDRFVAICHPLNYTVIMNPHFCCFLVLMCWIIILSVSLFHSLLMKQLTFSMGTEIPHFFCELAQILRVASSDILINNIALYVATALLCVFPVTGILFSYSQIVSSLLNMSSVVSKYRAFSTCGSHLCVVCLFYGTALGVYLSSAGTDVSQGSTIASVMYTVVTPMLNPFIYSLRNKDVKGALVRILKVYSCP
Outline: as §1

UniProt E9PZ66 = molecular target: T6, UniProt E9PZ66
T6 sequence (whole entry): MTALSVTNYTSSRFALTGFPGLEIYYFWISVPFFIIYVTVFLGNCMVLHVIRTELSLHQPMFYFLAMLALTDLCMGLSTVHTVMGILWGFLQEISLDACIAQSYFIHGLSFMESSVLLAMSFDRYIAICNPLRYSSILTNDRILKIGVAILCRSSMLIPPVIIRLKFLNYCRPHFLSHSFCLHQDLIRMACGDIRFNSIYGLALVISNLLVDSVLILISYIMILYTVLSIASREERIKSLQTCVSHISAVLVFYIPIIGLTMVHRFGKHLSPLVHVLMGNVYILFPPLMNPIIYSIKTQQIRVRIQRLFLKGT
Outline: as §1

UniProt E9Q4X7 = molecular target: T7, UniProt E9Q4X7
T7 sequence (whole entry): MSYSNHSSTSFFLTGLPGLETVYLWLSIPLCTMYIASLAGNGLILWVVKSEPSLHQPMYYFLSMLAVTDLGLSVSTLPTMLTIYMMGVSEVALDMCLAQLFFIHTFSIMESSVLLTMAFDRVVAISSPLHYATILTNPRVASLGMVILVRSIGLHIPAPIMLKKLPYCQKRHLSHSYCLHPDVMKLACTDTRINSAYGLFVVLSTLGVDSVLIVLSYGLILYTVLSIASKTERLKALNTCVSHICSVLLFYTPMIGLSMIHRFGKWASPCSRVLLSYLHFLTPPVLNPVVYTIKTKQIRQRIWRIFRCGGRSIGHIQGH
Outline: as §1

UniProt E9Q546 = molecular target: T8, UniProt E9Q546
T8 sequence (whole entry): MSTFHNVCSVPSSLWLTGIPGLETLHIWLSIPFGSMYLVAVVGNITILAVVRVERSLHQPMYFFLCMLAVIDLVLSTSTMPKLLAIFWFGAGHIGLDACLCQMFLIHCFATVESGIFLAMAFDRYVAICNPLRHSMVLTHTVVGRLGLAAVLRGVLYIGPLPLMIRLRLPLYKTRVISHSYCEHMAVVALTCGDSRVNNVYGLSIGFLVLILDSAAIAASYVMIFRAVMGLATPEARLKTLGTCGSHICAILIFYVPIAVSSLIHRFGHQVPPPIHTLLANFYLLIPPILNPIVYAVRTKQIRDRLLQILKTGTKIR
Outline: as §1

UniProt E9Q6Z7 = molecular target: T9, UniProt E9Q6Z7
T9 sequence (whole entry): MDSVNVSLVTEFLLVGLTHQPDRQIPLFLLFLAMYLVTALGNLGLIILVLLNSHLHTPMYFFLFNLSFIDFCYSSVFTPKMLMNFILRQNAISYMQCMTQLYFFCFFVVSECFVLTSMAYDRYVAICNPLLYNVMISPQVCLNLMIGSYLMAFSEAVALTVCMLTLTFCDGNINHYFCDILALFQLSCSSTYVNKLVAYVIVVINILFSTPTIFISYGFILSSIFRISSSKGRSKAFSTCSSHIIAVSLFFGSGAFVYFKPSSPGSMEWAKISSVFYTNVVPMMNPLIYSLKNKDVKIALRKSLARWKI
Outline: as §1

UniProt K7N609 = molecular target: T10, UniProt K7N609
T10 sequence (whole entry): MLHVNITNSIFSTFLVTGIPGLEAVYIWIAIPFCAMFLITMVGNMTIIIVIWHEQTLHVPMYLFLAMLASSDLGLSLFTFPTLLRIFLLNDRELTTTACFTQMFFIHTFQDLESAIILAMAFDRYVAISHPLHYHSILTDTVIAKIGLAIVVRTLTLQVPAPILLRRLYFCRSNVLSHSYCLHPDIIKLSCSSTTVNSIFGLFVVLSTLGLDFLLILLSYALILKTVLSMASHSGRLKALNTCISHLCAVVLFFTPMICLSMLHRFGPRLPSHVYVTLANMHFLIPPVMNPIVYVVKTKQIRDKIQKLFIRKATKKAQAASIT
Outline: as §1

UniProt E9PX47 = molecular target: T11, UniProt E9PX47
T11 sequence (whole entry): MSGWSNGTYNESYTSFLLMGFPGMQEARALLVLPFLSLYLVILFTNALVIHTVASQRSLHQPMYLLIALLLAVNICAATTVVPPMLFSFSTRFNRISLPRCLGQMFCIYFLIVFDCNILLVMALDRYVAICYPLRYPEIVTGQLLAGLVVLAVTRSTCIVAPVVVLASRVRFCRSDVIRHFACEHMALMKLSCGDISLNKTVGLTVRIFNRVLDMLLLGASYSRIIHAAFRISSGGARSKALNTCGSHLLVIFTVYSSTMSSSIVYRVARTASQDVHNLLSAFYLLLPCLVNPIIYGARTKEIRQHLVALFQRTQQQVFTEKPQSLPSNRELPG
Outline: as §1

UniProt E9PXN3 = molecular target: T12, UniProt E9PXN3
T12 sequence (whole entry): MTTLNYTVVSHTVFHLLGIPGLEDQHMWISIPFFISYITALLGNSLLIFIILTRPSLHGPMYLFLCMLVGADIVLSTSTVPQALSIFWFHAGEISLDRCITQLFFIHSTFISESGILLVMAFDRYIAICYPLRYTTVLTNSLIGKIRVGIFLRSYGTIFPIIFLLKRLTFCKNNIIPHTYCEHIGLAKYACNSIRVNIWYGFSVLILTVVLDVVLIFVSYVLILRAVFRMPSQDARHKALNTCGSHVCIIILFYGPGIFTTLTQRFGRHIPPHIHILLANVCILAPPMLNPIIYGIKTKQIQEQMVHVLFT
Outline: as §1

| SMILES | odorant receptor agonist call (UniProt A2ATE5) | odorant receptor agonist call (UniProt A2AVB0) | odorant receptor agonist call (UniProt A2AVB5) | odorant receptor agonist call (UniProt B2RVX8) | odorant receptor agonist call (UniProt E9PVX1) | odorant receptor agonist call (UniProt E9PZ66) | odorant receptor agonist call (UniProt E9Q4X7) | odorant receptor agonist call (UniProt E9Q546) | odorant receptor agonist call (UniProt E9Q6Z7) | odorant receptor agonist call (UniProt K7N609) | odorant receptor agonist call (UniProt E9PX47) | odorant receptor agonist call (UniProt E9PXN3) |
| --- | --- | --- | --- | --- | --- | --- | --- | --- | --- | --- | --- | --- |
| CCCCCCCCS | inactive | inactive | inactive | inactive | inactive | inactive | inactive | inactive | inactive | inactive |  |  |
| CCC(=O)C(=O)CC | inactive | inactive | inactive | inactive | inactive | inactive | inactive | inactive | inactive | inactive |  |  |
| CC(=O)OCc1ccccc1 | inactive | inactive | inactive | inactive | inactive | inactive | inactive | inactive | inactive | inactive |  |  |
| CCCCCCCCCO | inactive | inactive | inactive | inactive | inactive | inactive | inactive | inactive | inactive | inactive | inactive | inactive |
| CC(=O)Oc1ccccc1 | inactive | inactive | inactive | inactive | inactive | inactive | inactive | inactive | inactive | inactive |  |  |
| CCCCCCCCO | inactive | inactive | inactive | inactive | inactive | inactive | inactive | inactive | inactive | inactive | inactive | inactive |
| CCCCCC(=O)CC | inactive | inactive | inactive | inactive | inactive | inactive | inactive | inactive | inactive | inactive |  |  |
| CCCCCCCCCC(=O)[O-].[H+] | inactive | inactive | inactive | inactive | inactive | inactive | inactive | active | inactive | inactive | inactive |  |
| CCCCCCCCCCO | inactive | inactive | inactive | inactive | inactive | inactive | inactive | inactive | inactive | inactive |  |  |
| CC(C)=CCCC(C)=CCO | inactive | inactive | inactive | inactive | inactive | inactive | inactive | inactive | inactive | inactive |  |  |
